Assay results from ChEMBL document CHEMBL1821640, “Novel 1,2,3-triazole derivatives for use against Mycobacterium tuberculosis H37Rv (ATCC 27294) strain” (J Med Chem, 2011).
In brackets after ≈: the same amount, converted by molar mass.

Key:
[1] = test system: Mycobacterium tuberculosis; assay: Antimicrobial activity against Mycobacterium tuberculosis H37Rv ATCC 27294 after 5 days by Microplate Alamar blue assay; format: functional; settings: H37Rv ATCC 27294, 120 h
Summary of the method: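 M. tuberculosis H37Rv grown 24 h at 37 °C, 150 rpm, in Middlebrook 7H9 + 10% OADC, washed, set to 0.1 McFarland and diluted 1:25. Two-fold dilutions in 7H9, final […], 5 days at 37 °C. Resazurin (Alamar Blue)/10% Tween 80 added for 24 h. MIC is the lowest concentration preventing a blue-to-pink change. Triplicates averaged.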

[2] = Selectivity index, ratio of MDL50 for human HepG2 cells to MIC for Mycobacterium tuberculosis H37Rv ATCC 27294; format: functional
[3] = Selectivity index, ratio of MDL50 for african green monkey BGM cells to MIC for Mycobacterium tuberculosis H37Rv ATCC 27294; format: functional
[4] = Cytotoxicity against human HepG2 cells after 24 hrs by MTT assay; format: cell-based; settings: read-out: MLD50
Summary of the method: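 HepG2 cells kept in RPMI 1640 with 10% heat-inactivated FCS and gentamicin at 37 °C under 5% CO2. Seeded at 5 × 10^3 cells/well and allowed to adhere for 18 h. Exposed to compound at 200–25 μg/mL for 24 h, then MTT (5 mg/mL solution) for 3 h. Absorbance is taken as % of untreated control after background subtraction, and MLD50 is derived.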

[5] = Cytotoxicity against african green monkey BGMK cells after 24 hrs by MTT assay; format: cell-based; settings: chlorocebus aethiops, read-out: MLD50

## Cc1ccc(-n2cc(CO)nn2)cc1
[1]
  MIC: > 100 µg/mL

## COc1ccccc1-n1cc(CO)nn1
[1]
  MIC: > 100 µg/mL

## FC(F)c1cn(-c2cccc(Cl)c2)nn1
[1]
  MIC: > 100 µg/mL

## Cc1ccc(-n2cc(C=O)nn2)cc1
[1]
  MIC: 66.7 µM

## NNC(=O)c1ccncc1 [ISONIAZID]
[1]
  MIC: 0.437 µM

## OCc1cn(-c2cc(Cl)ccc2Cl)nn1
[1]
  MIC: > 100 µg/mL

## O=Cc1cn(-c2ccc(Cl)cc2)nn1
[2]
  Ratio: 6
[1]
  MIC: 60.2 µM
[3]
  Ratio: 8
[4]
  CC50 at 24 h: 71 µg/mL (≈ 342 µM)
[5]
  CC50 at 24 h: 97 µg/mL (≈ 467 µM)

## Nc1nnc(-c2cccc(-n3cc(CO)nn3)c2)s1
[1]
  MIC: > 100 µg/mL

## N#Cc1cccc(-n2cc(CF)nn2)c1
[1]
  MIC: > 100 µg/mL

## OCc1cn(-c2ccc(Cl)c(Cl)c2)nn1
[1]
  MIC: > 100 µg/mL

## Cc1ccccc1-n1cc(CO)nn1
[1]
  MIC: > 100 µg/mL

## Cc1cccc(-n2cc(C=O)nn2)c1
[1]
  MIC: 134 µM

## COc1ccc(-n2cc(CO)nn2)cc1
[1]
  MIC: > 100 µg/mL

## COc1ccc(-n2cc(C=O)nn2)cc1
[1]
  MIC: 123 µM

## FC(F)(F)c1cn(-c2cc(Cl)cc(Cl)c2)nn1
[1]
  MIC: 177 µM

## COc1cccc(-n2cc(/C=N/NC(=O)c3ccncc3)nn2)c1
[1]
  MIC: 3.8 µM
[3]
  Ratio: >800
[5]
  CC50 at 24 h: > 1000 µg/mL

## C=Cc1cn(-c2ccc(Cl)cc2)nn1
[1]
  MIC: 243 µM

## FCc1cn(-c2cccc(Cl)c2)nn1
[1]
  MIC: 472 µM

## O=C(N/N=C/c1cn(-c2ccc(Cl)cc2)nn1)c1ccncc1
[2]
  Ratio: >1612
[1]
  MIC: 1.8 µM
[3]
  Ratio: >1612
[4]
  CC50 at 24 h: > 1000 µg/mL
[5]
  CC50 at 24 h: > 1000 µg/mL

## COc1cccc(-n2cc(CO)nn2)c1
[1]
  MIC: > 100 µg/mL

## C=Cc1cn(-c2ccccc2)nn1
[1]
  MIC: > 100 µg/mL

## OCc1cn(-c2ccc(Br)cc2)nn1
[1]
  MIC: > 100 µg/mL

## N#Cc1cccc(-n2cc(C(F)F)nn2)c1
[1]
  MIC: 114 µM

## O=C(N/N=C/c1cn(-c2ccc([N+](=O)[O-])cc2)nn1)c1ccncc1
[2]
  Ratio: >1612
[1]
  MIC: 1.8 µM
[3]
  Ratio: >1612
[4]
  CC50 at 24 h: > 1000 µg/mL
[5]
  CC50 at 24 h: > 1000 µg/mL

## O=Cc1cn(-c2ccccc2Cl)nn1
[1]
  MIC: 241 µM

## O=C(N/N=C/c1cn(-c2cc(Cl)ccc2Cl)nn1)c1ccncc1
[2]
  Ratio: >800
[1]
  MIC: 3.4 µM
[3]
  Ratio: >800
[4]
  CC50 at 24 h: > 1000 µg/mL
[5]
  CC50 at 24 h: > 1000 µg/mL

## O=[N+]([O-])c1ccc(-n2cc(CO)nn2)cc1
[1]
  MIC: > 100 µg/mL

## O=C(N/N=C/c1cn(-c2cccc(Cl)c2)nn1)c1ccncc1
[2]
  Ratio: >1612
[1]
  MIC: 1.8 µM
[3]
  Ratio: >1612
[4]
  CC50 at 24 h: > 1000 µg/mL
[5]
  CC50 at 24 h: > 1000 µg/mL

## CO[C@H]1/C=C/O[C@@]2(C)Oc3c(C)c(O)c4c(O)c(c(/C=N/N5CCN(C)CC5)c(O)c4c3C2=O)NC(=O)/C(C)=C\C=C\[C@H](C)[C@H](O)[C@@H](C)[C@@H](O)[C@@H](C)[C@H](OC(C)=O)[C@@H]1C [RIFAMPIN]
[1]
  MIC: 1.21 µM

## Cc1ccc(-n2cc(/C=N/NC(=O)c3ccncc3)nn2)cc1
[2]
  Ratio: 94
[1]
  MIC: 4 µM
[3]
  Ratio: >800
[4]
  CC50 at 24 h: 118 µg/mL (≈ 385 µM)
[5]
  CC50 at 24 h: > 1000 µg/mL

## O=Cc1cn(-c2cc(Cl)ccc2Cl)nn1
[1]
  MIC: > 100 µg/mL

## Cc1ccccc1-n1cc(C=O)nn1
[1]
  MIC: 267 µM

## O=Cc1cn(-c2cccc(Cl)c2)nn1
[1]
  MIC: 121 µM

## Nc1nnc(-c2cccc(-n3cc(C(F)F)nn3)c2)s1
[1]
  MIC: 340 µM

## O=C(N/N=C/c1cn(-c2ccc(Cl)c(Cl)c2)nn1)c1ccncc1
[2]
  Ratio: >400
[1]
  MIC: 6.9 µM
[3]
  Ratio: >400
[4]
  CC50 at 24 h: > 1000 µg/mL
[5]
  CC50 at 24 h: > 1000 µg/mL

## O=C(N/N=C/c1cn(-c2ccccc2Cl)nn1)c1ccncc1
[2]
  Ratio: 210
[1]
  MIC: 3.8 µM
[3]
  Ratio: >800
[4]
  CC50 at 24 h: 263 µg/mL (≈ 805 µM)
[5]
  CC50 at 24 h: > 1000 µg/mL

## FCc1cn(-c2cc(Cl)cc(Cl)c2)nn1
[1]
  MIC: 406 µM

## OCc1cn(-c2ccccc2Cl)nn1
[1]
  MIC: > 100 µg/mL

## C=Cc1cn(-c2ccc(OC)cc2)nn1
[1]
  MIC: 244 µM

## O=Cc1cn(-c2ccccc2)nn1
[1]
  MIC: 144 µM

## COc1cccc(-n2cc(C=O)nn2)c1
[1]
  MIC: 123 µM

## N#Cc1ccc(-n2cc(CF)nn2)cc1
[1]
  MIC: > 100 µg/mL

## O=Cc1cn(-c2ccc(Cl)c(Cl)c2)nn1
[1]
  MIC: 207 µM

## Cc1ccccc1-n1cc(/C=N/NC(=O)c2ccncc2)nn1
[2]
  Ratio: 126
[1]
  MIC: 8.1 µM
[3]
  Ratio: 400
[4]
  CC50 at 24 h: 314 µg/mL (≈ 1030 µM)
[5]
  CC50 at 24 h: > 1000 µg/mL

## O=C(N/N=C/c1cn(-c2ccccc2)nn1)c1ccncc1
[2]
  Ratio: >400
[1]
  MIC: 8.5 µM
[3]
  Ratio: >400
[4]
  CC50 at 24 h: > 1000 µg/mL
[5]
  CC50 at 24 h: > 1000 µg/mL

## O=Cc1cn(-c2ccc(F)cc2)nn1
[1]
  MIC: 131 µM

## OCc1cn(-c2ccc(Cl)cc2)nn1
[1]
  MIC: > 100 µg/mL

## COc1ccc(-n2cc(/C=N/NC(=O)c3ccncc3)nn2)cc1
[2]
  Ratio: >400
[1]
  MIC: 7.7 µM
[3]
  Ratio: >400
[4]
  CC50 at 24 h: > 1000 µg/mL
[5]
  CC50 at 24 h: > 1000 µg/mL

## C=Cc1cn(-c2ccccc2OC)nn1
[1]
  MIC: > 100 µg/mL

## OCc1cn(-c2ccccc2)nn1
[1]
  MIC: > 100 µg/mL

## OCc1cn(-c2cccc(Cl)c2)nn1
[1]
  MIC: > 100 µg/mL

## C=Cc1cn(-c2ccc([N+](=O)[O-])cc2)nn1
[1]
  MIC: > 100 µg/mL

## C=Cc1cn(-c2ccc(Cl)c(Cl)c2)nn1
[1]
  MIC: > 100 µg/mL

## COc1ccccc1-n1cc(C=O)nn1
[1]
  MIC: 246 µM

## Cc1cccc(-n2cc(CO)nn2)c1
[1]
  MIC: > 100 µg/mL

## FCc1cn(-c2ccc(Cl)cc2)nn1
[1]
  MIC: 472 µM

## C=Cc1cn(-c2cc(Cl)ccc2Cl)nn1
[2]
  Ratio: >321
[1]
  MIC: 13 µM
[3]
  Ratio: >321
[4]
  CC50 at 24 h: > 1000 µg/mL
[5]
  CC50 at 24 h: > 1000 µg/mL

## Cc1cccc(-n2cc(/C=N/NC(=O)c3ccncc3)nn2)c1
[2]
  Ratio: 200
[1]
  MIC: 2 µM
[3]
  Ratio: 422
[4]
  CC50 at 24 h: 124 µg/mL (≈ 405 µM)
[5]
  CC50 at 24 h: 262 µg/mL (≈ 855 µM)

## O=C(N/N=C/c1cn(-c2ccc(F)cc2)nn1)c1ccncc1
[2]
  Ratio: >800
[1]
  MIC: 4 µM
[3]
  Ratio: >800
[4]
  CC50 at 24 h: > 1000 µg/mL
[5]
  CC50 at 24 h: > 1000 µg/mL

## COC(=O)c1cn(-c2cc(Cl)cc(Cl)c2)nn1
[1]
  MIC: > 100 µg/mL

## FCc1cn(-c2ccc(Br)cc2)nn1
[1]
  MIC: 390 µM

## OCc1cn(-c2cc(Cl)cc(Cl)c2)nn1
[1]
  MIC: > 100 µg/mL

## OCc1cn(-c2ccc(F)cc2)nn1
[1]
  MIC: > 100 µg/mL

## N#Cc1cccc(-n2cc(CO)nn2)c1
[1]
  MIC: > 100 µg/mL

## COc1ccccc1-n1cc(/C=N/NC(=O)c2ccncc2)nn1
[2]
  Ratio: >1612
[1]
  MIC: 1.9 µM
[3]
  Ratio: >1612
[4]
  CC50 at 24 h: > 1000 µg/mL
[5]
  CC50 at 24 h: > 1000 µg/mL

## N#Cc1ccc(-n2cc(CO)nn2)cc1
[1]
  MIC: > 100 µg/mL

## O=Cc1cn(-c2ccc([N+](=O)[O-])cc2)nn1
[1]
  MIC: 115 µM
